From PubChem
MrgX1 PAM = allosterically activates human MrgX1 receptor signaling. Q96LB2. MrgX1-HEK293, Fluo-4 calcium flux, FDSS; active compounds read high. B-score at 10 µM. 0.63% of 310,000 active. AID 588675;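 active = plate-corrected calcium response at least 3 library SD above typical, normal starting fluorescence, not activating the receptor alone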;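 note: compound read alongside a low EC10 to EC30 dose of BAM8-22 agonist; peak minus trough fluorescence over baseline measured at the second addition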
Target sequence (Q96LB2 whole entry, looked up): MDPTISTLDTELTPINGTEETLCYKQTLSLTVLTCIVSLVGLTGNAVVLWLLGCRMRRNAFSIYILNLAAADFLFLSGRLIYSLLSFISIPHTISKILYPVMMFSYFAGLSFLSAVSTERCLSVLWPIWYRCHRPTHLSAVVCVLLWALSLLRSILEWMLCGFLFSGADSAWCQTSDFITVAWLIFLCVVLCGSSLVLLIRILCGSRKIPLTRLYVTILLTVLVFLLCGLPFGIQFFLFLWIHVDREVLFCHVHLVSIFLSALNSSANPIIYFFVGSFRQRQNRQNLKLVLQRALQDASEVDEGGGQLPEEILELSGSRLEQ
RGS4 inh = inhibitors of human RGS4. HEK293 M3R/RGS4 inducible, Fluo-4 calcium flux; active compounds read high; triggered by carbachol at its EC20. B-score at 10 µM. 0.45% of 310,000 active;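 active = B-score, a plate-corrected calcium signal, over three deviations above library mean, with baseline fluorescence within five deviations of library mean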;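 note: RGS4 expression induced by doxycycline in cells with stable M3 receptor; B-score is computed from the integrated fluorescence ratio over baseline after carbachol; higher B-score means a larger calcium signal and so more RGS4 inhibition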
Target sequence (P49798 whole entry, looked up): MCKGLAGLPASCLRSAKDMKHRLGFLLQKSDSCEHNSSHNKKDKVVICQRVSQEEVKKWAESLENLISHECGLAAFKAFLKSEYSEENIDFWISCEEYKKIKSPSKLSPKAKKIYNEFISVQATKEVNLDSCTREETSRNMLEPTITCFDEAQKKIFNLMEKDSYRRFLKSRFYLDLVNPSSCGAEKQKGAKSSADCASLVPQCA
MrgX1 antagonist = human MrgX1 receptor antagonism, primary screen; MRGX1-HEK293 calcium flux, Fluo-4, BAM8-22 antagonism; active compounds read low; B-score at 10 µM; 1.3% of 310,000 active;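 active = calcium-response B-score plate-corrected more than 3 library SD below zero, starting fluorescence within 5 deviations, no agonist response on first addition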;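 note: peak minus trough fluorescence over baseline after final BAM8-22 challenge near maximal dose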
MrgX1 ag = agonists of human MrgX1 receptor; MrgX1-HEK293 cells, Fluo-4 calcium fluorescence, agonist mode; active compounds read high; 0.44% of 310,000 active; B-score at 10 µM;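 active = calcium response B-score plate-corrected fluorescence ratio at least 3 library SD, with starting fluorescence B-score inside 5 SD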
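System – MrgX1-expressing HEK293 cells · Incubation – cells plated overnight, dye loaded 0.5 h 37 °C, 0.5 h room temperature · Technique – kinetic Fluo-4 NW fluorescence of intracellular calcium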
RGS4 pot = potentiators or activators of RGS4; HEK293 M3R/inducible RGS4, carbachol calcium flux Fluo4; active compounds read low; B-score at 10 µM; 0.92% of 310,000 active; AID 463111;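 active = B-score of the integrated calcium signal more than 4 SD below the library mean, with starting fluorescence not abnormally high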;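 note: negative B-score means reduced calcium response which marks RGS4 activation or potentiation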
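System: HEK293 FlpIn-TREx cells, stable M3R, doxycycline-inducible RGS4. Timing: overnight RGS4 induction, 30 min dye load 37 °C, 20 min compound RT. Also added: carbachol, ECmax concentration. Measured by: Fluo4 fluorescence kinetic imaging of calcium. Evaluation: integrated calcium ratio converted to B score.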
MrgX1 antag conf = confirmation of human MrgX1 receptor antagonists | shares compounds with MrgX1 antagonist | MrgX1-HEK293, BAM8-22 calcium flux, Fluo-4; active compounds read low | remaining BAM8-22 calcium response % of control (active compounds read low), % at 10 µM | 19% of 2,300 active;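 active = remaining agonist calcium response no higher than 100% minus 3 SD of agonist-only control wells, with starting fluorescence near control levels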;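 note: agonist BAM8-22 given at a near maximal EC90 to ECmax level; peak minus minimum fluorescence divided by baseline after agonist addition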
HEK293 Ca flux = counter-screen for MrgX1 antagonists: effect in parental HEK293 cells. shares compounds with MrgX1 antagonist. Fluo-4 calcium fluorescence, FDSS. fluorescence ratio F(max-min)/F0 at 10 µM. 2% of 4,000 active. AID 624111;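 active = duplicate-averaged calcium fluorescence ratio at least three times the standard deviation of buffer wells, a nonspecific response in parental cells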
HEK293 Ca counter = activity in parental HEK293 cells without MrgX1 | shares compounds with MrgX1 antagonist | parental HEK293 calcium flux, Fluo-4 fluorescence ratio; active compounds read high | fluorescence ratio F(max-min)/F0 at 10 µM | 0.4% of 4,000 active | AID 624114;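 active = calcium fluorescence ratio, averaged over duplicates, at least 3 SD of the buffer-well ratio, meaning a nonspecific response in receptor-free cells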;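 note: untransfected parental HEK293 lacking MrgX1 used as counterscreen for MrgX1 allosteric activators; fluorescence change taken during the second addition on a kinetic imager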
HEK293 Ca cntr2 = activity in parental HEK293 cells lacking MrgX1 receptor. Fluo-4 calcium fluorescence (FDSS); active compounds read high. shares compounds with MrgX1 antagonist. fluorescence ratio F(max-min)/F0 at 10 µM. 8.7% of 4,000 active. AID 624115;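 active = calcium fluorescence ratio at least three times the spread of buffer wells, meaning a non-specific response in parental cells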
A number is an active result; - = inactive; . = no result shown. Compounds with a hit are over-represented: about 3.5% of the library has one in this group of screens.

SMILES	MrgX1 PAM	RGS4 inh	MrgX1 antagonist	MrgX1 ag	RGS4 pot	MrgX1 antag conf	HEK293 Ca flux	HEK293 Ca counter	HEK293 Ca cntr2
COCCCNC(=O)Cn1c(=O)n(CCCCCC(=O)NCc2ccc3c(c2)OCO3)c(=O)c2sccc21	-	-	-	-	-	.	.	.	.
O=C(Nc1ccc(C(=O)N2CCCCC2)cc1)c1ccccc1Br	-	-	-5.62	-	-	-	-	-	-
Cc1ccc(-c2ccccc2)n1-c1ccc(C(=O)O)cc1	-	-	-4.6	-	-	78%	-	-	-
O=C(C1CCCCC1)N1CCN(c2ccnc3cc(Cl)ccc23)CC1	-	-	-12	-	-	-	-	-	-
COc1cc(OC)c(OC)cc1/C=N/NC(=O)CSc1ccccc1F	-	-	-	-	-	.	.	.	.
COC(=O)C1=C(N)Oc2cc(C)n(Cc3cccnc3)c(=O)c2C1c1cccc(OC)c1OC (stereo not given)	-	-	-13	-	-	-	-	-	-
COc1ccc(S(=O)(=O)N2CCCCC2)cc1C(=O)N1CCCC1	-	-	-5.6	-	-	-	-	-	-
CC(=O)c1cccc(Nc2nc(-c3sc(C)nc3C)cs2)c1	-	-	-	-	-	.	.	.	.
COc1ccc(-n2nnnc2S(=O)(=O)CC(=O)N2CCCCC2)cc1	-	.	-	-	.	.	.	.	.
CN1C(C)(C)CCCC1(C)C	-	.	-6.96	-	.	76.9%	-	-	-
COC(=O)CCc1c(C)c(C(=O)c2ccc(F)cc2)c2ccccn12	-	-	-5.7	-	-	-	-	-	-
CCCc1cc(=O)oc2cc(C)cc(OCC(=O)NC(Cc3ccc(Cl)cc3)C(=O)O)c12 (stereo not given)	-	-	-	-	-	.	.	.	.
COc1ccc(OC(=O)COc2cccc(C)c2)cc1	-	-	-	-	-	.	.	.	.
O=C(Nc1cccc(C(=O)N2CCCCCC2)c1)c1ccco1	-	-	-4.7	-	-	-	-	-	-
Cc1ccc(S(=O)(=O)N(C)C)cc1NC(=S)NC(=O)C12CC3CC(CC(C3)C1)C2	-	-	-6.6	-	-	-	-	-	-
O=C(CN1C(=O)c2cccnc2Oc2ccc(Cl)cc21)NC1CCCCC1	-	-	-	-	-	.	.	.	.
Cc1cc(=O)oc2c(C)c(OC(C)C(=O)NC(Cc3c[nH]c4ccc(O)cc34)C(=O)O)ccc12 (stereo not given)	-	-	-5.5	-	-	-	-	-	-
COc1ccc2cc(CCNC(=O)c3ccc(Br)o3)c(=O)[nH]c2c1	-	-	-5.3	-	-	-	-	-	-
O=C(NC(=S)Nc1ccc(F)c(Cl)c1)C1CC1	-	-	-	-	-	.	.	.	.
CCCc1cc(=O)oc2cc(C)cc(OCC(=O)N3CCC(C(N)=O)CC3)c12	-	-	-4.9	-	-	-	-	-	-
CC(C)CN1C(=S)SC(C)(C)C1n1oc(=O)n(-c2ccccc2)c1=O (stereo not given)	-	-	-	-	-	.	.	.	.
CCCSc1cc(N2CCCC2)nc(-c2ccccc2)n1	-	-	-5.7	-	-	-	-	-	-
CCOC(=O)c1c(C)n(C)c2ccc(O)c(CN3CCN(C)CC3)c12	-	-	-	-	-	.	.	.	.
Clc1ccccc1C1Nc2cccc3cccc(c23)N1	-	-	-	-	-	.	.	.	.
Cc1ccc(N(CC(=O)Nc2ccc3c(c2)OCCO3)S(C)(=O)=O)cc1	-	-	-	-	-	.	.	.	.
SMILES	MrgX1 PAM	RGS4 inh	MrgX1 antagonist	MrgX1 ag	RGS4 pot	MrgX1 antag conf	HEK293 Ca flux	HEK293 Ca counter	HEK293 Ca cntr2
O=S(=O)(NC1CCCCC1N1CCN(c2ccccc2F)CC1)c1ccc(Cl)cc1 (stereo not given)	-	-	-9.6	-	-	-	-	-	-
Cc1nnc(SCC(=O)NC(=O)NC(C)(C)C)s1	-	-	-5.6	-	-	-	-	-	-
O=C(CCC(=O)OCc1ccc(Br)cc1)Nc1ccccc1	-	-	-	-	-	.	.	.	.
O=C(CNC(=O)c1ccc(F)cc1)N/N=C/c1cccnc1	-	-	-	-	-	.	.	.	.
COC(=O)c1c(C)oc(C)c(C(=O)OC)c1=O	-	-	-7	-	-	-	-	-	-
Cc1ccccc1-n1c(=O)cc(N2CCCCCC2)[nH]c1=O	-	-	-6	-	-	-	-	-	-
O=C1CCCC2=C1C(c1ccsc1)CC(=O)N2c1ccccc1F (stereo not given)	-	-	-	-	-	.	.	.	.
CCOC(=O)C1CCCN(C(=O)CS(=O)(=O)Cc2ccccc2)C1 (stereo not given)	-	-	-	-	-	.	.	.	.
Cc1ccc(S(=O)(=O)N(CC(=O)N=Nc2c(O)[nH]c3ccccc23)c2cccc(C)c2)cc1	-	-	-	-	-	.	.	.	.
COc1cccc(/C=C2/C(=O)NN(c3ccc(Br)cc3)C2=O)c1O	-	-	-	-	-	.	.	.	.
CCN1/C(=C/c2ccc3ccccc3[n+]2CC)C=Cc2ccccc21	-	-	-13	-	-9.2	-	.	.	.
CC(C)(C)SCCNS(=O)(=O)c1ccc(C#N)cc1	-	-	-	-	-	.	.	.	.
CC1(c2ccccc2)CC(C)(C)n2c(O)c(C3=NC(=S)NC3=O)c3cccc1c32 (stereo not given)	-	-	-	-	-	.	.	.	.
O=C1CC(N2CCSCC2)C(=O)N1c1cccc(Br)c1 (stereo not given)	-	-	-9.1	-	-	-	-	-	-
COc1cc(/C=C/c2nc3ccccc3s2)cc(OC)c1O	-	-	-5.7	-	-	-	-	-	-
C=CCNc1ncnc2c1[nH]c1ccccc12	-	-	-	-	-	.	.	.	.
Cc1[nH]c(=O)nc(SCc2ccc(Cl)c(Cl)c2)c1C#N	-	-	-7	-	-	-	-	-	-
Cc1cccc(C(=O)NNC(=O)c2ccco2)c1	-	-	-	-	-	.	.	.	.
Cc1ccc(S(=O)(=O)CCC(=O)NCCc2ccc(Cl)cc2)cc1	-	-	-	-	-	.	.	.	.
O=C(OCCN1C(=O)c2ccccc2C1=O)c1cccs1	-	-	-5	-	-	-	-	-	-
COCCNC(=O)C(=O)NCC1OCCN1C(=O)c1ccc(Cl)cc1 (stereo not given)	-	-	-5.6	-	-	-	-	-	-
COc1cccc(C(=O)Nc2nc(-c3ccncc3)cs2)c1	-	-	-	-	-	.	.	.	.
C[C@@]12C(=O)Nc3cc(F)ccc3C(=O)N1[C@H]1c3ccccc3OC[C@@H]1[C@@H]2c1ccccc1	-	.	-6.2	-	.	82%	-	-	-
CCOc1cc(S(=O)(=O)NCc2ccccc2)ccc1Br	-	-	-	-	-	.	.	.	.
